Data published in ChEMBL document CHEMBL1687776, “Origin and molecular evolution of the determinant of methicillin resistance in staphylococci” (2010).
≈ marks a conversion by molar mass, not a printed value.

Experiments:
Staphylococcus vitulinus [1] = test: Antibacterial activity against mecA-negative Staphylococcus vitulinus SVMN14 by agar dilution method; assay type: functional; settings: Mammaliicoccus vitulinus
In short: (§1)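 MIC by agar dilution on Mueller-Hinton agar per CLSI guidance; resistance judged against CLSI breakpoints. Strains were animal or food isolates (type strains for S. sciuri subspecies), typed by hsp60 and/or sodA sequencing; mecA homologue carriage checked by PCR with degenerate primers. Agents tested: oxacillin, ampicillin, ceftizoxime, ceftriaxone, cefoxitin.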

Staphylococcus vitulinus [2] = test: Antibacterial activity against mecA-negative Staphylococcus vitulinus SVMN10 by agar dilution method; assay type: functional; settings: Mammaliicoccus vitulinus
In short: (§2)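 MIC by agar dilution on Mueller-Hinton agar following CLSI guidelines. Resistance was assigned using CLSI breakpoints. Agents tested were oxacillin, ampicillin, ceftizoxime, ceftriaxone and cefoxitin. Strains were from animal or food sources and identified by hsp60 and/or sodA sequencing. mecA absence was assessed by PCR with degenerate primers for mecA and its homologues.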

Mammaliicoccus lentus = test: Antibacterial activity against mecA-negative Staphylococcus lentus ATCC 29070T by agar dilution method; assay type: functional; in short: as §2
[3] = Antibacterial activity against methicillin-resistant mecA-positive Staphylococcus sciuri subsp. sciuri ATCC 29062T by agar dilution method; assay type: functional; settings: Mammaliicoccus sciuri; in short: as §1
Staphylococcus vitulinus [4] = test: Antibacterial activity against mecA-negative Staphylococcus vitulinus SVMN02 by agar dilution method; assay type: functional; settings: Mammaliicoccus vitulinus; in short: as §1
[5] = system: Staphylococcus fleurettii; test: Antibacterial activity against methicillin-resistant mecA-positive Staphylococcus fleurettii SFMP03 by agar dilution method; assay type: functional; settings: Mammaliicoccus fleurettii; in short: as §1
[6] = system: Staphylococcus fleurettii; test: Antibacterial activity against methicillin-resistant mecA-positive Staphylococcus fleurettii SFMP06 by agar dilution method; assay type: functional; settings: Mammaliicoccus fleurettii; in short: as §1
Staphylococcus vitulinus [7] = test: Antibacterial activity against mecA-negative Staphylococcus vitulinus SVMN03 by agar dilution method; assay type: functional; settings: Mammaliicoccus vitulinus; in short: as §2
Staphylococcus vitulinus [8] = test: Antibacterial activity against mecA-negative Staphylococcus vitulinus SVMN13 by agar dilution method; assay type: functional; settings: Mammaliicoccus vitulinus; in short: as §2
[9] = system: Staphylococcus fleurettii; test: Antibacterial activity against mecA-negative Staphylococcus fleurettii SFMN02 by agar dilution method; assay type: functional; settings: Mammaliicoccus fleurettii; in short: as §2
Staphylococcus vitulinus [10] = test: Antibacterial activity against mecA-negative Staphylococcus vitulinus SVMN08 by agar dilution method; assay type: functional; settings: Mammaliicoccus vitulinus; in short: as §2
Staphylococcus vitulinus [11] = test: Antibacterial activity against methicillin-resistant mecA-positive Staphylococcus vitulinus SVMP02 by agar dilution method; assay type: functional; settings: Mammaliicoccus vitulinus; in short: as §1
Staphylococcus vitulinus [12] = test: Antibacterial activity against mecA-negative Staphylococcus vitulinus SVMN05 by agar dilution method; assay type: functional; settings: Mammaliicoccus vitulinus; in short: as §1
Staphylococcus vitulinus [13] = test: Antibacterial activity against mecA-negative Staphylococcus vitulinus SVMN09 by agar dilution method; assay type: functional; settings: Mammaliicoccus vitulinus; in short: as §1
Staphylococcus vitulinus [14] = test: Antibacterial activity against mecA-negative Staphylococcus vitulinus SVMN06 by agar dilution method; assay type: functional; settings: Mammaliicoccus vitulinus; in short: as §1
Staphylococcus vitulinus [15] = test: Antibacterial activity against mecA-negative Staphylococcus vitulinus SVMN07 by agar dilution method; assay type: functional; settings: Mammaliicoccus vitulinus; in short: as §1
[16] = Antibacterial activity against mecA-positive Staphylococcus sciuri subsp. carnaticus ATCC 700058T by agar dilution method; settings: Mammaliicoccus sciuri
Staphylococcus vitulinus [17] = test: Antibacterial activity against methicillin-resistant mecA-positive Staphylococcus vitulinus SVMP03 by agar dilution method; assay type: functional; settings: Mammaliicoccus vitulinus; in short: as §1
[18] = Antibacterial activity against methicillin-resistant mecA-positive Staphylococcus sciuri subsp. rodentium ATCC 700061T by agar dilution method; assay type: functional; settings: Mammaliicoccus sciuri; in short: as §1
Staphylococcus vitulinus [19] = test: Antibacterial activity against mecA-negative Staphylococcus vitulinus SVMN04 by agar dilution method; assay type: functional; settings: Mammaliicoccus vitulinus; in short: as §1
[20] = system: Staphylococcus fleurettii; test: Antibacterial activity against methicillin-resistant mecA-positive Staphylococcus fleurettii SFMP04 by agar dilution method; assay type: functional; settings: Mammaliicoccus fleurettii; in short: as §1
Staphylococcus vitulinus [21] = test: Antibacterial activity against methicillin-resistant mecA-positive Staphylococcus vitulinus SVMP05 by agar dilution method; assay type: functional; settings: Mammaliicoccus vitulinus; in short: as §1
Staphylococcus vitulinus [22] = test: Antibacterial activity against methicillin-resistant mecA-positive Staphylococcus vitulinus SVMP06 by agar dilution method; assay type: functional; settings: Mammaliicoccus vitulinus; in short: as §1
Staphylococcus vitulinus [23] = test: Antibacterial activity against mecA-negative Staphylococcus vitulinus SVMN12 by agar dilution method; assay type: functional; settings: Mammaliicoccus vitulinus; in short: as §1
[24] = system: Staphylococcus fleurettii; test: Antibacterial activity against methicillin-resistant mecA-positive Staphylococcus fleurettii SFMP08 by agar dilution method; assay type: functional; settings: Mammaliicoccus fleurettii; in short: as §1
Staphylococcus vitulinus [25] = test: Antibacterial activity against mecA-negative Staphylococcus vitulinus SVMN11 by agar dilution method; assay type: functional; settings: Mammaliicoccus vitulinus; in short: as §1
Staphylococcus vitulinus [26] = test: Antibacterial activity against methicillin-resistant mecA-positive Staphylococcus vitulinus SVMP04 by agar dilution method; assay type: functional; settings: Mammaliicoccus vitulinus; in short: as §1
[27] = system: Staphylococcus fleurettii; test: Antibacterial activity against methicillin-resistant mecA-positive Staphylococcus fleurettii SFMP01(CCUG 43834T) by agar dilution method; assay type: functional; settings: Mammaliicoccus fleurettii; in short: as §1
Staphylococcus vitulinus [28] = test: Antibacterial activity against methicillin-resistant mecA-positive Staphylococcus vitulinus SVMP01 by agar dilution method; assay type: functional; settings: Mammaliicoccus vitulinus; in short: as §1
[29] = system: Staphylococcus fleurettii; test: Antibacterial activity against mecA-negative Staphylococcus fleurettii SFMN01 by agar dilution method; assay type: functional; settings: Mammaliicoccus fleurettii; in short: as §2
[30] = system: Staphylococcus fleurettii; test: Antibacterial activity against methicillin-resistant mecA-positive Staphylococcus fleurettii SFMP05 by agar dilution method; assay type: functional; settings: Mammaliicoccus fleurettii; in short: as §1
[31] = system: Staphylococcus fleurettii; test: Antibacterial activity against methicillin-resistant mecA-positive Staphylococcus fleurettii SFMP07 by agar dilution method; assay type: functional; settings: Mammaliicoccus fleurettii; in short: as §1
[32] = system: Staphylococcus fleurettii; test: Antibacterial activity against methicillin-resistant mecA-positive Staphylococcus fleurettii SFMP02 by agar dilution method; assay type: functional; settings: Mammaliicoccus fleurettii; in short: as §1
Staphylococcus vitulinus [33] = test: Antibacterial activity against mecA-negative Staphylococcus vitulinus SVMN01 (ATCC 51145T) by agar dilution method; assay type: functional; settings: Mammaliicoccus vitulinus; in short: as §2

SMILES | MIC (Staphylococcus vitulinus [1]) | MIC (Staphylococcus vitulinus [2]) | MIC (Mammaliicoccus lentus) | MIC [3] | MIC (Staphylococcus vitulinus [4]) | MIC [5] | MIC [6] | MIC (Staphylococcus vitulinus [7]) | MIC (Staphylococcus vitulinus [8]) | MIC [9] | MIC (Staphylococcus vitulinus [10]) | MIC (Staphylococcus vitulinus [11]) | MIC (Staphylococcus vitulinus [12]) | MIC (Staphylococcus vitulinus [13]) | MIC (Staphylococcus vitulinus [14]) | MIC (Staphylococcus vitulinus [15]) | MIC [16] | MIC (Staphylococcus vitulinus [17]) | MIC [18] | MIC (Staphylococcus vitulinus [19]) | further results
CO[C@@]1(NC(=O)Cc2cccs2)C(=O)N2C(C(=O)O)=C(COC(N)=O)CS[C@@H]21 [CEFOXITIN] | 0.5 µg/mL (≈ 1.17 µM) | 0.5 µg/mL (≈ 1.17 µM) | 2 µg/mL (≈ 4.68 µM) | 2 µg/mL (≈ 4.68 µM) | 1 µg/mL (≈ 2.34 µM) | 8 µg/mL (≈ 18.7 µM) | 2 µg/mL (≈ 4.68 µM) | 0.5 µg/mL (≈ 1.17 µM) | 1 µg/mL (≈ 2.34 µM) | 2 µg/mL (≈ 4.68 µM) | 0.25 µg/mL (≈ 0.585 µM) | 1 µg/mL (≈ 2.34 µM) | 1 µg/mL (≈ 2.34 µM) | 1 µg/mL (≈ 2.34 µM) | 2 µg/mL (≈ 4.68 µM) | 2 µg/mL (≈ 4.68 µM) | 2 µg/mL (≈ 4.68 µM) | 2 µg/mL (≈ 4.68 µM) | 2 µg/mL (≈ 4.68 µM) | 1 µg/mL (≈ 2.34 µM) | MIC [20]: 4 µg/mL (≈ 9.36 µM); MIC (Staphylococcus vitulinus [21]): 1 µg/mL (≈ 2.34 µM); MIC (Staphylococcus vitulinus [22]): 1 µg/mL (≈ 2.34 µM); MIC (Staphylococcus vitulinus [23]): 1 µg/mL (≈ 2.34 µM); MIC [24]: 2 µg/mL (≈ 4.68 µM); MIC (Staphylococcus vitulinus [25]): 1 µg/mL (≈ 2.34 µM); MIC (Staphylococcus vitulinus [26]): 1 µg/mL (≈ 2.34 µM); MIC [27]: 2 µg/mL (≈ 4.68 µM); MIC (Staphylococcus vitulinus [28]): 2 µg/mL (≈ 4.68 µM); MIC [29]: 2 µg/mL (≈ 4.68 µM); MIC [30]: 1 µg/mL (≈ 2.34 µM); MIC [31]: 1 µg/mL (≈ 2.34 µM); MIC [32]: 1 µg/mL (≈ 2.34 µM); MIC (Staphylococcus vitulinus [33]): 2 µg/mL (≈ 4.68 µM)
CC1(C)S[C@@H]2[C@H](NC(=O)[C@H](N)c3ccccc3)C(=O)N2[C@H]1C(=O)O [AMPICILLIN] | < 0.063 µg/mL | < 0.063 µg/mL | < 0.063 µg/mL | 0.125 µg/mL (≈ 0.358 µM) | < 0.063 µg/mL | 1 µg/mL (≈ 2.86 µM) | 1 µg/mL (≈ 2.86 µM) | < 0.063 µg/mL | < 0.063 µg/mL | 0.125 µg/mL (≈ 0.358 µM) | < 0.063 µg/mL | < 0.063 µg/mL | < 0.063 µg/mL | < 0.063 µg/mL | < 0.063 µg/mL | < 0.063 µg/mL | 0.125 µg/mL (≈ 0.358 µM) | < 0.063 µg/mL | 0.125 µg/mL (≈ 0.358 µM) | < 0.063 µg/mL | MIC [20]: 1 µg/mL (≈ 2.86 µM); MIC (Staphylococcus vitulinus [21]): < 0.063 µg/mL; MIC (Staphylococcus vitulinus [22]): < 0.063 µg/mL; MIC (Staphylococcus vitulinus [23]): < 0.063 µg/mL; MIC [24]: 1 µg/mL (≈ 2.86 µM); MIC (Staphylococcus vitulinus [25]): 0.125 µg/mL (≈ 0.358 µM); MIC (Staphylococcus vitulinus [26]): < 0.063 µg/mL; MIC [27]: 1 µg/mL (≈ 2.86 µM); MIC (Staphylococcus vitulinus [28]): < 0.063 µg/mL; MIC [29]: 0.125 µg/mL (≈ 0.358 µM); MIC [30]: 0.25 µg/mL (≈ 0.715 µM); MIC [31]: 0.25 µg/mL (≈ 0.715 µM); MIC [32]: 1 µg/mL (≈ 2.86 µM); MIC (Staphylococcus vitulinus [33]): 0.125 µg/mL (≈ 0.358 µM)
